Test results reported in ChEMBL document CHEMBL4196059, “Design, synthesis, and biological evaluation of stable β6.3-Helices: Discovery of non-hemolytic antibacterial peptides” (Eur J Med Chem, 2018).
Activity calls are given as the source filed them. The calls are words filed in the database; no cut-off is given here.

Key:
[1] = Hemolytic activity against human RBC at 50 uM after 1 hr by Drabkin's assay relative to control; type: ADME, cell-based, Erythrocyte; conditions: human red blood cells (erythrocytes), read-out: Activity
[2] = Hemolytic activity against human RBC at 25 uM after 1 hr by Drabkin's assay relative to control; type: ADME, cell-based, Erythrocyte; conditions: human red blood cells (erythrocytes), read-out: Activity
[3] = Hemolytic activity against human RBC at 12.5 uM after 1 hr by Drabkin's assay relative to control; type: ADME, cell-based, Erythrocyte; conditions: human red blood cells (erythrocytes), read-out: Activity
[4] = Hemolytic activity against human RBC at 6.25 uM after 1 hr by Drabkin's assay relative to control; type: ADME, cell-based, Erythrocyte; conditions: human red blood cells (erythrocytes), read-out: Activity
[5] = Hemolytic activity against human RBC at 3.125 uM after 1 hr by Drabkin's assay relative to control; type: ADME, cell-based, Erythrocyte; conditions: human red blood cells (erythrocytes), read-out: Activity
[6] = Hemolytic activity against human RBC at 1.56 uM after 1 hr by Drabkin's assay relative to control; type: ADME, cell-based, Erythrocyte; conditions: human red blood cells (erythrocytes), read-out: Activity
[7] = Hemolytic activity against human RBC at 0.78 uM after 1 hr by Drabkin's assay relative to control; type: ADME, cell-based, Erythrocyte; conditions: human red blood cells (erythrocytes), read-out: Activity
[8] = Hemolytic activity against human RBC at 0.39 uM after 1 hr by Drabkin's assay relative to control; type: ADME, cell-based, Erythrocyte; conditions: human red blood cells (erythrocytes), read-out: Activity
[9] = Hemolytic activity against human RBC at 100 uM after 1 hr by Drabkin's assay relative to control; type: ADME, cell-based, Erythrocyte; conditions: human red blood cells (erythrocytes), read-out: Activity
[10] = tested on: Erythrocyte; assay: Hemolytic activity against human RBC after 1 hr by Drabkin's assay; type: ADME, cell-based
[11] = tested on: Lipid bilayer; assay: Induction of pore formation in POPC vesicles at 20 uM after 3 hrs by carboxyfluorescein dye leakage assay; conditions: in the assay text read “after 3 mins” for “after 3 hrs”
Summary of the method: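 POPC or DOPC liposomes were hydrated in 10 mM HEPES, 100 mM KCl, pH 7.4, containing 50 mM carboxyfluorescein. Size was checked by dynamic light scattering, and vesicles were used at 2.2×10^10 per mL. Peptide at 20 μM was equilibrated with vesicles for 3 min, and dye leakage was measured.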

[12] = tested on: Staphylococcus aureus; assay: Growth inhibition of methicillin-resistant Staphylococcus aureus ATCC 43300 at 32 ug/ml after 18 hrs; type: functional; conditions: ATCC 43300, 18 h, read-out: GI
Summary of the method: (§1)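 Mid-log cultures in cation-adjusted Mueller Hinton broth were added at 5×10^5 CFU/mL to wells at a final compound concentration of 32 μg/mL. Plates stood at 37 °C for 18 h. Growth was read by OD600, and % inhibition was computed against media-only and untreated-bacteria controls.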

[13] = tested on: Escherichia coli; assay: Growth inhibition of Escherichia coli ATCC 25922 at 32 ug/ml after 18 hrs; type: functional; conditions: ATCC 25922, 18 h, read-out: GI
Summary of the method: (§2)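 Mid-log cultures were prepared as above and seeded at 5×10^5 CFU/mL with compound at a final 32 μg/mL, then held static at 37 °C for 18 h. Growth was read as OD600. Percent inhibition was calculated against media-only and bacteria-only controls on the same plate.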

[14] = tested on: Klebsiella pneumoniae; assay: Growth inhibition of multidrug-resistant Klebsiella pneumoniae ATCC 700603 at 32 ug/ml after 18 hrs; type: functional; conditions: ATCC 700603, 18 h, read-out: GI; summary of the method: as §1
[15] = tested on: Pseudomonas aeruginosa; assay: Growth inhibition of Pseudomonas aeruginosa ATCC 27853 at 32 ug/ml after 18 hrs; type: functional; conditions: ATCC 27853, 18 h, read-out: GI; summary of the method: as §2
[16] = tested on: Acinetobacter baumannii; assay: Growth inhibition of Acinetobacter baumannii ATCC 19606 at 32 ug/ml after 18 hrs; type: functional; conditions: ATCC 19606 = CIP 70.34 = JCM 6841, 18 h, read-out: GI; summary of the method: as §2
[17] = tested on: Cryptococcus neoformans; assay: Growth inhibition of Cryptococcus neoformans H99 ATCC 208821 at 32 ug/ml after 24 hrs by resazurin dye-based microspectrophotometric assay; type: functional; conditions: var. grubii H99 ATCC 208821, 24 h, read-out: GI
Summary of the method: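 Yeasts were grown 3 days on YPD agar at 30 °C, suspended from five colonies and diluted in YNB broth to a final 2.5×10^3 CFU/mL. Compound at a final 32 μg/mL; incubated 24 h at 35 °C without shaking. C. albicans was read at OD530. C. neoformans was read as OD600–570 after resazurin (0.001% final) and a further 2 h at 35 °C. Fluconazole was the standard.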

[18] = tested on: Candida albicans; assay: Growth inhibition of Candida albicans ATCC 90028 at 32 ug/ml after 24 hrs by OD530 light-scattering microspectrophotometric method; conditions: ATCC 90028, 24 h, read-out: GI

O=CN1CCCN1C(=O)N1CCC[C@H]1C(=O)N1CCCN1C(=O)N1CCC[C@H]1C(=O)N1CCCN1C(=O)N1CCC[C@H]1C(=O)N1CCCN1C(=O)N1CCC[C@H]1C(=O)N1CCCN1C(=O)N1CCC[C@H]1C(=O)NCCO
hemolysis at 1 h, 50 µM [1]: -0.361% | hemolysis at 1 h, 25 µM [2]: 0% | hemolysis at 1 h, 12.5 µM [3]: -0.913% | hemolysis at 1 h, 6.25 µM [4]: -0.361% | hemolysis at 1 h, 3.125 µM [5]: 0.02% | hemolysis at 1 h, 1.56 µM [6]: -0.452% | hemolysis at 1 h, 0.78 µM [7]: 0.08% | hemolysis at 1 h, 0.39 µM [8]: 0.361% | hemolysis at 1 h, 100 µM [9]: -0.251% | Activity [10]: Dose-dependent effect | Activity [11]: inactive

CC(C)(C)OC(=O)[C@@H]1CCCN1C(=O)N1CCCN1C(=O)[C@@H]1CCCN1C(=O)N1CCCN1C(=O)[C@@H]1CCCN1C(=O)N1CCCN1C(=O)[C@@H]1CCCN1C(=O)N1CCCN1C(=O)[C@@H]1CCCN1C(=O)N1CCCN1C(=O)[C@@H]1CCCN1C(=O)N1CCCN1C(=O)[C@@H]1CCCN1C(=O)N1CCCN1C(=O)[C@@H]1CCCN1C(=O)N1CCCN1.Cl
hemolysis at 1 h, 50 µM [1]: 0% | hemolysis at 1 h, 25 µM [2]: -0.271% | hemolysis at 1 h, 12.5 µM [3]: 0.181% | hemolysis at 1 h, 6.25 µM [4]: 0% | hemolysis at 1 h, 3.125 µM [5]: -0.361% | hemolysis at 1 h, 1.56 µM [6]: 0% | hemolysis at 1 h, 0.78 µM [7]: -0.903% | hemolysis at 1 h, 0.39 µM [8]: -0.181% | hemolysis at 1 h, 100 µM [9]: -0.181% | Activity [10]: Dose-dependent effect

O=C(OCc1ccccc1)N1CCCN1C(=O)[C@@H]1CCCN1C(=O)N1CCCN1C(=O)[C@@H]1CCCN1C(=O)N1CCCN1C(=O)[C@@H]1CCCN1C(=O)N1CCCN1C(=O)[C@@H]1CCCN1C(=O)N1CCCN1C(=O)[C@@H]1CCCN1C(=O)N1CCCN1C(=O)[C@@H]1CCCN1C(=O)N1CCCN1C(=O)[C@@H]1CCCN1C(=O)N1CCCN1C(=O)[C@@H]1CCCN1
inhibition of growth at 32 µg/mL [12]: 28.6% | inhibition of growth at 32 µg/mL [13]: 14.8% | inhibition of growth at 32 µg/mL [14]: 14.8% | inhibition of growth at 32 µg/mL [15]: -2.53% | inhibition of growth at 32 µg/mL [16]: 38.4% | inhibition of growth at 32 µg/mL [17]: 0.967% | Activity [11]: inactive | inhibition of growth at 32 µg/mL [18]: 4.07%

Cl.O=C(OCc1ccccc1)N1CCCN1C(=O)[C@@H]1CCCN1C(=O)N1CCCN1C(=O)[C@@H]1CCCN1C(=O)N1CCCN1C(=O)[C@@H]1CCCN1C(=O)N1CCCN1C(=O)[C@@H]1CCCN1
hemolysis at 1 h, 50 µM [1]: -0.013% | hemolysis at 1 h, 100 µM [9]: 0.045% | Activity [10]: Dose-dependent effect | inhibition of growth at 32 µg/mL [12]: 23.8% | inhibition of growth at 32 µg/mL [13]: 0.27% | inhibition of growth at 32 µg/mL [14]: 0.27% | inhibition of growth at 32 µg/mL [15]: -10.1% | inhibition of growth at 32 µg/mL [16]: 34.9% | inhibition of growth at 32 µg/mL [17]: -1.33% | inhibition of growth at 32 µg/mL [18]: 4.48%

CC(C)(C)OC(=O)N1CCC[C@H]1C(=O)N1CCCN1C(=O)N1CCC[C@H]1C(=O)N1CCCN1C(=O)N1CCC[C@H]1C(=O)N1CCCN1C(=O)N1CCC[C@H]1C(=O)N1CCCN1
hemolysis at 1 h, 50 µM [1]: 0.061% | hemolysis at 1 h, 100 µM [9]: 0.723% | Activity [10]: Dose-dependent effect | inhibition of growth at 32 µg/mL [12]: 28.3% | inhibition of growth at 32 µg/mL [13]: 4.51% | inhibition of growth at 32 µg/mL [14]: 4.51% | inhibition of growth at 32 µg/mL [15]: -4.17% | inhibition of growth at 32 µg/mL [16]: 7.37% | inhibition of growth at 32 µg/mL [17]: -0.655% | inhibition of growth at 32 µg/mL [18]: 3.56%

O=C([C@@H]1CCCN1C(=O)N1CCCN1C(=O)[C@@H]1CCCN1C(=O)N1CCCN1C(=O)[C@@H]1CCCN1C(=O)N1CCCN1C(=O)[C@@H]1CCCN1C(=O)N1CCCN1C(=O)[C@@H]1CCCN1C(=O)N1CCCN1C(=O)[C@@H]1CCCN1C(=O)N1CCCN1C(=O)[C@@H]1CCCN1C(=O)N1CCCN1C(=O)[C@@H]1CCCN1)N1CCCN1
inhibition of growth at 32 µg/mL [12]: 22.8% | inhibition of growth at 32 µg/mL [13]: 1.9% | inhibition of growth at 32 µg/mL [14]: 1.9% | inhibition of growth at 32 µg/mL [15]: -6.95% | inhibition of growth at 32 µg/mL [16]: -4.27% | inhibition of growth at 32 µg/mL [17]: -2.7% | inhibition of growth at 32 µg/mL [18]: 2.38%
